Assay results published in ChEMBL document CHEMBL4014308, “Amphiphilic Tobramycin-Lysine Conjugates Sensitize Multidrug Resistant Gram-Negative Bacteria to Rifampicin and Minocycline” (J Med Chem, 2017).
Activity calls are given as the source filed them. The calls are words filed in the database; no cut-off is given here.

What was measured:
Pseudomonas aeruginosa [1] = assay: Antibacterial activity against Pseudomonas aeruginosa PAO1 after 18 hrs by microtiter dilution assay; assay type: functional; conditions: PAO1, 18 h
Summary of the method: (§1)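 Broth microdilution following CLSI guidelines. An overnight culture was adjusted to 0.5 McFarland in saline, then diluted 1:50 in Mueller-Hinton broth. This inoculum was added in equal volume to 2-fold serial dilutions of agent in MHB and incubated 18 h at 37 °C. MIC was the lowest concentration with no visible growth.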

[2] = Cytotoxicity against human JIMT1 cells assessed as cell viability at 20 uM after 48 hrs by MTS assay relative to control; assay type: cell-based, JIMT-1; conditions: read-out: Activity
Summary of the method: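 DU145 and JIMT-1 grown in DMEM with 10% FBS and penicillin/streptomycin at 37 °C, 5% CO2. 7500–9000 cells/well were seeded for 24 h, then treated at 2.5–30 µM (final) for 48 h. MTS reagent (20% v/v) added for 4 h and OD read at 490 nm after blank subtraction; viability expressed relative to vehicle control.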

Pseudomonas aeruginosa [3] = assay: Bactericidal activity against Pseudomonas aeruginosa PAO1 at antibacterial MIC after 2 hrs; assay type: functional
Summary of the method: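 Time-kill with P. aeruginosa PAO1. A 0.5 McFarland suspension was diluted 1:50 in LB broth and exposed to agent in PBS (pH 7.2) at 1/2×, 1×, 2× or 4× MIC at 37 °C for 6 h. Samples at 0, 10, 30, 60, 90, 120, 240 and 360 min were serially diluted in PBS, plated on LB agar, and colonies counted after 20 h at 37 °C.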

Pseudomonas aeruginosa [4] = assay: Potentiation of minocycline-induced antibacterial activity against multidrug/extremely drug-resistant/colistin-susceptible Pseudomonas aeruginosa isolate P262-101856 infected in Galleria mellonella assessed as host survival at 75 mg/kg after 24 hrs relative to control; assay type: functional; conditions: isolate P262-101856, 24 h
Summary of the method: (§2)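 Galleria mellonella larvae (about 250 mg, used within 7 days; 15 per group) were injected with 10 µL of XDR P. aeruginosa P262 at 1.0×10^3 CFU/mL. At 2 h they received a single 10 µL injection: monotherapy at 75 mg/kg, or combinations at 12.5+12.5 to 75+75 mg/kg. PBS vehicle served as control. Survival was scored over 24 h at 37 °C.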

Pseudomonas aeruginosa [5] = assay: Potentiation of minocycline-induced antibacterial activity against multidrug/extremely drug-resistant/colistin-susceptible Pseudomonas aeruginosa isolate P264-104354 assessed as fold reduction in minocycline MIC at 4 ug/ml after 18 hrs by checkerboard assay relative to control; assay type: functional
Summary of the method: (§3)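 Checkerboard in Mueller-Hinton broth, 10 × 7 matrix, with the adjuvant held at 4 µg/mL. Inoculum from a 0.5 McFarland suspension diluted 1:50; 18 h at 37 °C. Antibiotic MIC (lowest concentration with no growth) with adjuvant is compared with the antibiotic MIC alone, giving a fold reduction.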

Pseudomonas aeruginosa [6] = assay: Potentiation of minocycline-induced antibacterial activity against multidrug/extremely drug-resistant/colistin-resistant Pseudomonas aeruginosa isolate 101243 assessed as fold reduction in minocycline MIC at 4 ug/ml after 18 hrs by checkerboard assay relative to control; assay type: functional; summary of the method: as §3
Pseudomonas aeruginosa [7] = assay: Potentiation of minocycline-induced antibacterial activity against multidrug/extremely drug-resistant/colistin-susceptible Pseudomonas aeruginosa isolate P264-104354 at 4 ug/ml after 18 hrs by checkerboard assay; assay type: functional
Summary of the method: (§4)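 Checkerboard in Mueller-Hinton broth: antibiotic serially diluted along one axis and adjuvant along the other (10 × 7 matrix). Inoculum from a 0.5 McFarland saline suspension diluted 1:50 in MHB; 18 h at 37 °C, then plate read. MIC is the lowest concentration with no growth. FIC of each agent is its concentration in a no-growth well divided by its MIC alone; FIC index is the sum of both. FIC index ≤0.5 counts as synergy.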

Pseudomonas aeruginosa [8] = assay: Antibacterial activity against multidrug/extremely drug-resistant/colistin-susceptible Pseudomonas aeruginosa isolate 101885 after 18 hrs by microtiter dilution assay; assay type: functional; conditions: isolate 101885, 18 h; summary of the method: as §1
Pseudomonas aeruginosa [9] = assay: Potentiation of gentamicin-induced antibacterial activity against Pseudomonas aeruginosa PAO1 at 4 ug/ml after 18 hrs by checkerboard assay; assay type: functional; summary of the method: as §4
Acinetobacter baumannii [10] = assay: Antibacterial activity against multidrug-resistant Acinetobacter baumannii AB031 after 18 hrs by microtiter dilution assay; assay type: functional; conditions: AB031, 18 h; summary of the method: as §1
Pseudomonas aeruginosa [11] = assay: Potentiation of rifampicin-induced antibacterial activity against multidrug/extremely drug-resistant/colistin-susceptible Pseudomonas aeruginosa isolate P264-104354 assessed as fold reduction in rifampicin MIC at 4 ug/ml after 18 hrs by checkerboard assay relative to control; assay type: functional
Summary of the method: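 Checkerboard broth microdilution in MHB: antibiotic serially diluted along one axis, adjuvant along the other (10 × 7 matrix). Inoculum from 0.5 McFarland saline suspension diluted 1:50 in MHB; 18 h at 37 °C. MIC taken as lowest concentration with no growth. FIC per agent = combination MIC/MIC alone; FIC index = sum (≤0.5 synergy).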

Klebsiella pneumoniae = assay: Antibacterial activity against multidrug-resistant Klebsiella pneumoniae 116381 after 18 hrs by microtiter dilution assay; assay type: functional; conditions: Klebsiella pneumoniae, 116381, 18 h; summary of the method: as §1
Acinetobacter baumannii [12] = assay: Potentiation of rifampicin-induced antibacterial activity against multidrug-resistant Acinetobacter baumannii 110193 at 4 ug/ml after 18 hrs by checkerboard assay; assay type: functional; summary of the method: as §4
Pseudomonas aeruginosa [13] = assay: Antibacterial activity against multidrug/extremely drug-resistant/colistin-resistant Pseudomonas aeruginosa isolate 91433 after 18 hrs by microtiter dilution assay; assay type: functional; conditions: isolate 91433, 18 h; summary of the method: as §1
Pseudomonas aeruginosa [14] = assay: Potentiation of rifampicin-induced antibacterial activity against multidrug/extremely drug-resistant/colistin-susceptible Pseudomonas aeruginosa isolate P262-101856 infected in Galleria mellonella assessed as host survival at 75 mg/kg after 24 hrs relative to control; assay type: functional; conditions: isolate P262-101856, 24 h; summary of the method: as §2
Pseudomonas aeruginosa [15] = assay: Synergistic antibacterial activity against Pseudomonas aeruginosa PAO1 after 18 hrs in presence of meropenem by checkerboard assay; assay type: functional; conditions: PAO1, 18 h
Summary of the method: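 Checkerboard in MHB: antibiotic diluted along one axis and adjuvant along the other (10 × 7 matrix). Inoculum was a 1:50 dilution in MHB of a 0.5 McFarland saline suspension; incubated 18 h at 37 °C. Each FIC = concentration in the no-growth well divided by the MIC alone; FIC index = sum of both FICs. ≤0.5 synergy, 0.5–4 no interaction, ≥4 antagonism.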

[16] = test system: Staphylococcus epidermidis; assay: Antibacterial activity against methicillin-resistant Staphylococcus epidermidis isolate CAN-ICU 61589 after 18 hrs by microtiter dilution assay; assay type: functional; conditions: isolate CAN-ICU 61589, 18 h; summary of the method: as §1
Pseudomonas aeruginosa [17] = assay: Potentiation of minocycline-induced antibacterial activity against Pseudomonas aeruginosa PAO750 harboring RND efflux pump/OpmH deletion mutant after 18 hrs by checkerboard assay; assay type: functional
Summary of the method: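 Checkerboard in MHB with a 10 × 7 matrix: antibiotic serially diluted along one axis, adjuvant along the other. Inoculum was a 1:50 dilution of a 0.5 McFarland suspension, incubated 18 h at 37 °C and read on a plate reader. Each FIC is the concentration in a no-growth well divided by the MIC alone; FIC index is their sum, with ≤0.5 taken as synergy.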

Pseudomonas aeruginosa [18] = assay: Potentiation of rifampicin-induced antibacterial activity against multidrug/extremely drug-resistant/colistin-susceptible Pseudomonas aeruginosa isolate 101885 assessed as fold reduction in rifampicin MIC at 4 ug/ml after 18 hrs by checkerboard assay relative to control; assay type: functional; summary of the method: as §3
Escherichia coli = assay: Antibacterial activity against amikacin-resistant Escherichia coli isolate CAN-ICU 63074 after 18 hrs by microtiter dilution assay; assay type: functional; conditions: isolate CAN-ICU 63074, 18 h; summary of the method: as §1

With `Cl.Cl.Cl.Cl.Cl.Cl.Cl.NCCCC[C@H](N)C(=O)N(CCCCCCCCCCCCO[C@@H]1[C@@H](O[C@H]2O[C@H](CO)[C@@H](O)[C@H](N)[C@H]2O)[C@H](N)C[C@H](N)[C@H]1O[C@H]1O[C@H](CN)[C@@H](O)C[C@H]1N)Cc1c2ccccc2c(Cl)c2ccccc12` the MIC (Pseudomonas aeruginosa [1]) was 32 µg/mL, the viability at 48 h, 20 µM [2] was > 50% and the Activity (Pseudomonas aeruginosa [3]) was “Active”. For the same compound, the survival at 75 mg/kg (Pseudomonas aeruginosa [4]) was 77%, the “fold change (FC)” value (Pseudomonas aeruginosa [5]) was 128 and the “fold change (FC)” value (Pseudomonas aeruginosa [6]) was 4. The “fractional inhibitory concentration index (FICI)” value (Pseudomonas aeruginosa [7]) was 0.079, the MIC (Pseudomonas aeruginosa [8]) was 16 µg/mL and the “fractional inhibitory concentration index (FICI)” value (Pseudomonas aeruginosa [9]) was 1.125. The MIC (Acinetobacter baumannii [10]) was 16 to 32 µg/mL, the “fold change (FC)” value (Pseudomonas aeruginosa [11]) was 64 and the MIC (Klebsiella pneumoniae) was 256 µg/mL. The “fractional inhibitory concentration index (FICI)” value (Acinetobacter baumannii [12]) was 0.095, the MIC (Pseudomonas aeruginosa [13]) was 8 µg/mL and the survival at 75 mg/kg (Pseudomonas aeruginosa [14]) was 77%. The MIC (Pseudomonas aeruginosa [15]) was 1 µg/mL, the MIC [16] was 4 µg/mL and the “fractional inhibitory concentration index (FICI)” value (Pseudomonas aeruginosa [17]) was 0.75. The “fold change (FC)” value (Pseudomonas aeruginosa [18]) was 128 and the MIC (Escherichia coli) was 16 µg/mL.
